According to ChEMBL document CHEMBL1149197, “Design and synthesis of beta-amino-alpha-hydroxy amide derivatives as inhibitors of MetAP2 and HUVEC growth” (Bioorg Med Chem Lett, 2004):
≈ marks a conversion by molar mass, not a printed value.

What was measured:
Format in all cases: functional
HUVEC [1] = test: In vitro anti-proliferative activity against human umbilical vein endothelial cells at 5 uM.; conditions: for inhibition of growth at 5 µM: Homo sapiens, HUVEC, read-out: GI
HUVEC [2] = test: Anti-proliferative activity against human umbilical vein endothelial cells (HUVECs)
Method in brief: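 HUVECs seeded at 1500 cells/well and cultured 24 h at 37 °C, then exposed to a dose-response series of compound for 24 h. Proliferation was read as ³H-thymidine incorporation by scintillation proximity assay. GI₅₀ was taken from plots of percent-of-control ³H-thymidine uptake versus compound concentration.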

Bos taurus = species on record: Bos taurus; test: Anti-proliferative activity against calf endothelial cells; conditions: endothelial cell

Structure (SMILES)	inhibition of growth at 5 µM (HUVEC [1]) [%]	GI50 (HUVEC [2]; Homo sapiens, HUVEC) [µM]	also measured
COc1cc(/C=C/C(=O)NC2CCC(NC(=O)[C@@H](O)[C@H](N)CC3CCCCC3)CC2)cc(OC)c1OC (some centres not stated)	52	–	–
COc1cc(/C=C/C(=O)Nc2ccc(NC(=O)[C@@H](O)[C@H](N)CCc3ccccc3)c(C)c2)cc(OC)c1OC	92	2.3	–
CCSCC[C@@H](N)[C@H](O)C(=O)Nc1ccc(NC(=O)/C=C/c2cc(OC)c(OC)c(OC)c2)cc1	89	–	–
COc1cc(/C=C/C(=O)O[C@@H]2CC[C@]3(CO3)[C@@H]([C@]3(C)O[C@H]3CCC=C(C)C)[C@@H]2OC)cc(OC)c1OC	–	–	IC50 (Bos taurus): 3e-05 ng/mL (≈ 5.81e-05 nM)
CCOc1ccc(CCC(=O)Nc2ccc(NC(=O)[C@@H](O)[C@H](N)CC3CCCCC3)cc2)cc1	42	–	–
CCOc1ccc(/C=C/C(=O)Nc2ccc(NC(=O)[C@@H](O)[C@H](N)CCc3ccccc3)cc2)cc1	> 98	1.8	–
COc1cc(/C=C/C(=O)Nc2ccc(NC(=O)[C@@H](O)[C@H](N)CCc3ccccc3)cc2)cc(OC)c1OC	> 98	0.85	–
CCSCC[C@@H](N)[C@H](O)C(=O)Nc1ccccc1	0	–	–
COc1cc(/C=C/C(=O)NC2CCC(NC(=O)[C@@H](O)[C@H](N)CCc3ccccc3)CC2)cc(OC)c1OC (some centres not stated)	46	–	–
COc1cc(/C=C/C(=O)Nc2ccc(NC(=O)[C@@H](O)[C@H](N)CCC3CCCCC3)cc2)cc(OC)c1OC	> 98	0.8	–
COc1cc(NC(=O)/C=C/c2cc(OC)c(OC)c(OC)c2)ccc1NC(=O)[C@@H](O)[C@H](N)CCc1ccccc1	> 98	0.7	–
COc1cc(/C=C/C(=O)Nc2ccc(NC(=O)[C@@H](O)[C@H](N)CC3CCCCC3)cc2C)cc(OC)c1OC	> 98	1.8	–
COc1cc(/C=C/C(=O)Nc2ccc(NC(=O)[C@@H](O)[C@H](N)Cc3ccccc3)cc2)cc(OC)c1OC	93	–	–
COc1cc(NC(=O)[C@@H](O)[C@H](N)CC2CCCCC2)ccc1NC(=O)/C=C/c1cc(OC)c(OC)c(OC)c1	> 98	1.2	–
CCOc1ccc(/C=C/C(=O)Nc2ccc(NC(=O)[C@@H](O)[C@H](N)CC3CCCCC3)cc2)cc1	> 98	1	–
CCSCC[C@@H](N)[C@H](O)C(=O)Nc1ccc(NC(=O)c2cc(OC)c(OC)c(OC)c2)cc1 (single isomer, unassigned)	20	–	–
CCSCCC(N)C(O)C(=O)Nc1ccc(NC(=O)/C=C/c2ccc(OC)cc2)cc1 (single isomer, unassigned)	43	–	–
CCSCCC(N)C(O)C(=O)Nc1ccc(NC(=O)/C=C/c2ccccc2)cc1 (single isomer, unassigned)	48	–	–
CCSCC[C@@H](N)[C@H](O)C(=O)Nc1ccc(NC(=O)c2ccc(OC)cc2)cc1 (single isomer, unassigned)	15	–	–
CCOc1ccc(/C=C/C(=O)Nc2ccc(NC(=O)C(O)C(N)CCSCC)cc2)cc1 (single isomer, unassigned)	91	–	–
COc1cc(/C=C/C(=O)Nc2ccc(NC(=O)[C@@H](O)[C@H](N)CC3CCCCC3)cc2)cc(OC)c1OC (stereo in doubt)	–	–	growth inhibition (GI) (HUVEC [1]): 96%; GI50 (HUVEC [2]): 2 µM
COc1cc(/C=C/C(=O)Nc2ccc(NC(=O)[C@@H](O)[C@H](N)CC3CCCCC3)cc2)cc(OC)c1OC (stereo in doubt; 11)	> 98	–	GI50 (HUVEC [2]): 0.67 µM
